# ABHD4 inh: inhibits mouse alpha/beta hydrolase domain 4; Q8VD66; purified mABHD4, FP-Rh probe fluorescence polarization; inhibition, % at 8.92 µM; 0.54% of 370,000 active; AID 720543;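 active = inhibition exceeding the mean over every tested compound plus 3 SD, cut at about 30% in these data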;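 also: 0% = plate median of compound wells and 100% = S159A mutant with DMSO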
#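 Test system: mABHD4 protein | Buffer or medium: HEPES pH 7.0 buffer, 150 mM NaCl, 0.01% Pluronic F-127 | Probe or stimulus: FP-Rh fluorescent activity-based probe, added after compound pre-incubation | Timing: Pre-incubation 45 min, probe exposure 60 min, at 25 °C | Technique: Fluorescence polarization, excitation 525 nm, emission 598 nm, BODIPY TMR filters | Repeats: Single well per compound (singlicate)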
# HTRA1 inh: blocks human HTRA1 serine peptidase. inhibition, % at 5.96 µM. 0.5% of 340,000 active. recombinant HTRA1, FP-rhodamine activity-based probe, fluorescence polarization; in the data active = inhibition above about 36%;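 also: 0% = enzyme with DMSO and 100% = wells lacking enzyme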
# DAGLB inhibitor: diacylglycerol lipase beta (human) inhibition. HEK293T DAGLB membrane lysate, EnzChek fluorogenic substrate. inhibition, % at 5.17 µM. AID 504411. 0.059% of 340,000 active; in the data active = inhibition above about 34%;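 also: 0% = enzyme with vehicle and 100% = wells lacking enzyme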
# PRMT1 FP inh: PRMT1 (human) inhibition, primary screen; inhibition, % at 2.79 µM; AID 652257; Q99873; recombinant PRMT1, activity-based probe fluorescence polarization; 1.3% of 370,000 active;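 active = inhibition above about 21% made by adding two undisclosed values, limit read from the data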
# rCAG RNA binder: molecules binding r(CAG) RNA repeats; r(CAG) RNA repeat, TO-PRO-1 dye displacement fluorescence; inhibition, % at 3 µM; 1.3% of 370,000 active;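 active = inhibition above the plate cutoff, the mean of all test compounds on that plate plus 3 SD, cut at about 35% in these data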;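 also: 0% = DMSO alone and 100% = 100 µM mitoxantrone as full dye displacement; higher means more dye released from RNA so lower well fluorescence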
# LEDGF integ inh: blocks HIV-1 LEDGF/p75-dependent DNA integration | TR-FRET IN-LEDGF/p75 DNA integration, Eu/Cy5 | inhibition, % at 3.7 µM | 0.64% of 370,000 active;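 active = inhibition above the screen-wide mean plus 3 SD, cut at about 13% in these data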;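 also: signal is the Cy5 over europium emission ratio at 671 and 618 nm; 0% = plate median of compound wells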
# PRMT1 inh conf: PRMT1 (human) inhibition, FP confirmation; recombinant His-PRMT1, activity-based probe fluorescence polarization; shares compounds with PRMT1 FP inh; inhibition, % at 2.79 µM; 42% of 3,300 active;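 active = mean inhibition across replicates above the hit cutoff derived for the earlier primary screen, cut at about 22% in these data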
# Active calls of the source: *; · = no result given. Rows were chosen to be rich in hits. Some 3.2% of all compounds tested hit in one or more screens of this group.
SMILES,ABHD4 inh,HTRA1 inh,DAGLB inhibitor,PRMT1 FP inh,rCAG RNA binder,LEDGF integ inh,PRMT1 inh conf
COc1ccccc1-n1c(SCC(=O)NCc2ccc3c(c2)OCO3)nc2cc([N+](=O)[O-])ccc21,4.1,-17.1,11.1,83.7*,7.0,2.5,25.8*
COc1ccc(NC(=O)CN(C)C(=O)C2CC(=O)N(CCc3ccc(OC)c(OC)c3)C2)cc1 (configuration not stated),3.7,2.4,-5.2,-1.4,3.6,0.4,·
CCN(CC)C(=O)CSc1nc2c(sc(=S)n2-c2ccccc2)c(=O)n1Cc1ccco1,5.0,-23.9,4.4,24.9*,1.6,5.3,20.9
COC(=O)C1=C(C)NC(=S)NC1c1ccc(-c2ccccc2C(=O)OC)o1 (configuration not stated),6.2,-6.8,-1.3,30.6*,0.4,1.0,16.5
Fc1cccc(-c2oncc2-c2nnnn2-c2ccc(Cl)cc2)c1,7.0,-12.3,-0.5,-2.9,-1.8,-0.5,·
O=C1O[C@@H](c2ccc(O)cc2)Cc2cccc(O)c21,0.6,0.6,-4.3,-3.9,15.0,-2.7,·
O=C(COC(=O)c1ccc(O)cc1)Nc1ccccc1,-5.9,-0.6,-4.1,-0.8,4.7,0.7,·
Cc1ccc2nc(N(CCCN(C)C)C(=O)c3ccc4ncsc4c3)sc2c1,5.0,3.5,0.9,28.2*,0.6,-0.9,10.0
Cc1nc2cc(NS(=O)(=O)c3cccc4cccnc34)ccc2s1,3.3,-0.4,-2.1,6.4,-4.5,-2.6,·
O=C(Nc1ccc2c(c1)OCO2)[C@@H]1CCCN1S(=O)(=O)c1cccc2cccnc12,-1.6,-0.3,1.6,-2.6,-0.8,1.7,·
Cc1ccc(-c2n[nH]c(=S)n2/N=C/c2cccs2)cc1,1.1,-5.0,-1.0,32.0*,24.6,-7.9,8.1
COC(=O)[C@@]1(C)[C@H]2C(=O)N(Cc3ccccc3)C(=O)[C@H]2[C@H]2CN=C(SCC(=O)c3ccccc3)N21,3.9,2.4,-5.5,79.9*,8.4,0.8,58.3*
CC(=O)c1ccc(NCC(=O)N2CCN(S(=O)(=O)c3ccccc3)CC2)cc1,-4.3,-0.1,0.8,0.8,-1.7,3.1,·
COc1ccc(-c2nc3c(c4nnc(SC(C)C(=O)Nc5ccccc5)n24)COC(C)(C)C3)cc1 (configuration not stated),-16.1,1.5,-4.3,3.6,-0.7,-4.9,·
Cc1ccc(-c2csc(NC(=O)Cc3ccc(F)cc3)n2)o1,-8.3,-11.2,0.9,41.2*,13.7,-1.0,42.8*
CCOC(=O)C1=C(C)NC(=S)NC1c1ccc(-c2ccc(Cl)cc2)o1 (configuration not stated),-12.2,-21.6,0.7,41.9*,6.7,-0.7,5.3
COc1cc(/C=C(\C#N)C(=O)N2CCc3ccccc32)ccc1O,3.9,1.9,1.0,1.2,3.0,-4.1,·
CC(Sc1nc(N)cc(=O)[nH]1)C(=O)Nc1sc2c(c1C#N)CCCC2 (configuration not stated),-3.0,-9.2,1.8,-3.4,14.9,-1.5,·
CCCCc1c(O)nc(SCC(=O)NC(C)(C)C)n(-c2ccccc2C)c1=O,-3.9,7.1,3.7,26.8*,-1.8,2.5,6.3
COc1cccc2c(SCC(=O)N/N=C/c3ccc(O)cc3O)cc(C)nc12,-2.8,-3.0,0.2,46.4*,23.2,-3.0,-0.4
NC[C@H](Cc1ccccc1)NCCCCC1CCCCC1,18.7,6.3,-8.0,-0.7,8.6,2.6,·
CN(Cc1ccon1)C(=O)CCc1nnc(Cc2ccc(-c3ccccc3)cc2)o1,-0.2,-3.5,-0.3,1.1,-5.4,-0.4,·
CCOC(=O)C1=C(C)NC(=O)NC1c1ccc(-c2ccc(Cl)cc2)o1 (configuration not stated),-8.3,-10.1,0.7,1.5,-1.1,0.8,·
Cc1nc2cc(C(=O)NCc3ccc4c(c3)OCO4)ccc2n1-c1ccc(Br)cc1,-16.7,-31.9,-7.7,0.7,6.9,-0.4,·
O=C(N/N=C\c1ccc([N+](=O)[O-])o1)c1cncc(Br)c1,28.0,15.3,3.1,34.2*,22.0,10.7,5.5
CC(C)Cn1cc(C(=O)NCc2cccs2)c2c3ccccc3n(C)c2c1=O,1.8,-9.3,-0.7,-3.9,9.4,1.0,·
CN(C)c1cccc(C(=O)Nc2nc3ccccc3[nH]2)c1,15.4,6.5,1.2,0.0,4.2,0.2,·
CC(=O)c1ccccc1NC(=O)CSc1n[nH]c(=O)n1C1CC1,6.8,3.4,0.4,3.1,0.3,-6.7,·
Cc1ccc(C)c(OCC(=O)NC(Cc2c[nH]c3ccccc23)C(=O)O)c1 (configuration not stated),6.6,-3.9,2.5,2.2,20.2,-3.8,·
